Laboratory results as given in ChEMBL document CHEMBL4680241, “Structure-activity relationships of triazole-benzodioxine inhibitors of cathepsin X” (Eur J Med Chem, 2020).
pIC50: −log10 of the molar value. Active and inactive are the calls of the source. The rule behind the calls is not given here.

What was measured:
Cathepsin Z [1] = molecular target: T1, Cathepsin Z (Homo sapiens, UniProt Q9UBR2); test: Inhibition of human cathepsin X expressed in Pichia pastoris assessed as residual activity at 50 uM using Abz-FEK(Dnp)-OH as substrate incubated for 30 to 45 mins by fluorescence assay relative to control; details: time 30-45 min
How it was run: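 Substrate was Abz-FEK(Dnp)-OH at 3.25 µM final, compound at 50 µM final. Fluorescence (ex 320/em 420 nm) was followed continuously for 30-45 min at 37 °C. Activity was taken from rates relative to no-compound velocity. Two experiments in duplicate.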

Cathepsin Z [2] = molecular target: T1, Cathepsin Z; test: Inhibition of human cathepsin X expressed in Pichia pastoris assessed as residual activity using Abz-FEK(Dnp)-OH as substrate incubated for 30 to 45 mins by fluorescence assay
PC-3 [3] = test: Cytotoxicity against human PC-3 cells assessed as reduction in cell viability at 20 uM after 24 to 48 hrs by MTS assay; type: functional, cell-based; details: time 24-48 hrs
How it was run: (§1)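 PC-3 cells seeded at 6.5×10^4 cells/mL in Advanced DMEM/F-12 with 10% FBS and exposed to compound at 10 or 20 µM for 24 h or 48 h. Means ± SD of three independent assays, each in triplicate.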

PC-3 [4] = test: Cytotoxicity against human PC-3 cells assessed as reduction in cell viability at 10 uM after 24 to 48 hrs by MTS assay; type: functional, cell-based; details: time 24-48 hrs; how it was run: as §1
PC-3 [5] = test: Antimigratory activity against human PC-3 cells at 20 uM up to 72 hrs by xCELLigence based RTCA analysis; type: functional, cell-based; details: time hrs <=72
How it was run: (§2)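 PC-3 cells grown in Advanced DMEM/F-12 (1:1) with 10% FBS, L-glutamine and penicillin/streptomycin. Fibronectin-coated (10 μg/mL) xCELLigence CIM plates held 2 × 10⁴ cells per well. Compound at 10 or 20 μM was added to complete medium (lower chamber) or serum-free medium (upper chamber), with 0.1% DMSO as control. Cell index was read every 15 min for 72 h. Migration was taken as the slope of the curve over a selected interval, normalized to DMSO-treated cells. Means ± SD, two independent assays in duplicate or triplicate.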

Cathepsin S [6] = molecular target: T2, Cathepsin S (Homo sapiens, UniProt P25774); test: Inhibition of human cathepsin S expressed in Pichia pastoris at 100 uM using Z-VVR-AMC as substrate by fluorescence assay relative to control
How it was run: (§3)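 Cathepsin S expressed in P. pastoris, assayed in 100 mM phosphate buffer pH 6.5 containing 5 mM cysteine, 1.5 mM EDTA and 0.1% PEG 8000 after 5 min activation at 37 °C. Substrate was fluorogenic Z-VVR-AMC.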
Target sequence in this assay (P25774 115-331 limits assumed): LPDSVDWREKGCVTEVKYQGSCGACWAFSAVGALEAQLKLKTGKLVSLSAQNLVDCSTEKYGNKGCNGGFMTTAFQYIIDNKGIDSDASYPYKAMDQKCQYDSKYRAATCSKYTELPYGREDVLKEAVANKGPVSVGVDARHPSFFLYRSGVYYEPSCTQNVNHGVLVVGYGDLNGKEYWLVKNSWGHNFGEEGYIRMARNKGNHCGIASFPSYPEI

PC-3 [7] = test: Antimigratory activity against human PC-3 cells at 10 uM up to 72 hrs by xCELLigence based RTCA analysis relative to control; type: functional; details: dose 20 µM; time hrs <=72; in the assay text read “at 20 uM” for “at 10 uM”; how it was run: as §2
[8] = molecular target: Procathepsin L (Homo sapiens) (UniProt P07711); test: Inhibition of human cathepsin L expressed in Escherichia coli at 100 uM using Z-FR-AMC as substrate by fluorescence assay relative to control
[9] = molecular target: Cathepsin B (Homo sapiens) (UniProt P07858); test: Inhibition of human cathepsin B expressed in Escherichia coli at 100 uM using Abz-GIVRAK(Dnp)-OH as substrate by fluorescence assay relative to control
How it was run: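 Cathepsin B exopeptidase activity: recombinant enzyme from E. coli in 60 mM acetate buffer pH 5.0 with 5 mM cysteine, 1.5 mM EDTA and 0.1% PEG 8000, activated 5 min at 37 °C. Fluorogenic substrate Abz-GIVRAK(Dnp)-OH.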

Cathepsin S [10] = molecular target: T2, Cathepsin S; test: Inhibition of human cathepsin S expressed in Pichia pastoris using Z-VVR-AMC as substrate by fluorescence assay; how it was run: as §3
Target sequence in this assay (P25774 whole entry): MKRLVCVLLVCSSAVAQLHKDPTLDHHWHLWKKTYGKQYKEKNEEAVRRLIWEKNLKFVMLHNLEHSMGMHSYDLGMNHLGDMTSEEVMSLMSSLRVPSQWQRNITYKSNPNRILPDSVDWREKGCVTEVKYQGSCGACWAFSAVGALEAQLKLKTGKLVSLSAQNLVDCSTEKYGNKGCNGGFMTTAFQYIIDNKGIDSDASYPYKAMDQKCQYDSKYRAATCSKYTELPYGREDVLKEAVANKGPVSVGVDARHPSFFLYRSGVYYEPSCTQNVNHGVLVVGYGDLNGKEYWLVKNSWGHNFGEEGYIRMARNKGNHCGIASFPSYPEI

T1 sequence (Q9UBR2 whole entry): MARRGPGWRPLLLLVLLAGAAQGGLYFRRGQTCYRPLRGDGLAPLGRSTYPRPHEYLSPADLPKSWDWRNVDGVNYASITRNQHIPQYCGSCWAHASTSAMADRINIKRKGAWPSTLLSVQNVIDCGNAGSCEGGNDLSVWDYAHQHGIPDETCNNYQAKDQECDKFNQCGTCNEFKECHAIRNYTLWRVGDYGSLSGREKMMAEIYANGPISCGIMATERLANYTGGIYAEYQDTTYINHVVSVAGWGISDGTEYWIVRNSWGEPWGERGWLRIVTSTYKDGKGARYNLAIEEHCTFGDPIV
Procathepsin L (Homo sapiens), sequence (P07711 114-333 limits assumed): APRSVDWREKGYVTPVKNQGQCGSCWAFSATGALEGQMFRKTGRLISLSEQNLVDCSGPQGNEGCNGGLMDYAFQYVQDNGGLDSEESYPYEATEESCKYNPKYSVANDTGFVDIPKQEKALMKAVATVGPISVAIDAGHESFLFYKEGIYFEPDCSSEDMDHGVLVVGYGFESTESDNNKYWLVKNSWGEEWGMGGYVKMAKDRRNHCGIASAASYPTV

Compound | Activity (Cathepsin Z [1]) | other results
N#Cc1ccc(-n2cnnc2SCC(=O)c2ccc3c(c2)OCCO3)cc1 | 20% | pIC50 (Cathepsin Z [2]): 4.91; Activity (PC-3 [3]): Active; Activity (PC-3 [4]): inactive
Cn1nnnc1SCC(=O)c1ccc2c(c1)OCCO2 | 36% | –
CC(C)n1cnnc1SCC(O)c1ccc2c(c1)OCCO2 (configuration not stated) | 98% | –
CC(C)n1cnnc1SCC(=O)c1ccc2c(c1)OCO2 | 24% | –
COc1ccc(C(=O)CSc2nncn2C(C)C)cc1 | 66% | –
O=C(CSc1ncc[nH]1)c1ccc2c(c1)OCCO2 | 17% | pIC50 (Cathepsin Z [2]): 4.87; Activity (PC-3 [3]): inactive
CCOC(=O)COc1ccc(C(=O)CSc2nncn2C(C)C)cc1 | 60% | –
CC(C)n1cnnc1SCC(=O)c1cccc([N+](=O)[O-])c1 | 100% | –
Cc1n[nH]c(SCC(=O)c2ccc3c(c2)OCCO3)n1 | 28% | –
Cc1ccc(C(=O)CSc2nncn2C(C)C)cc1 | 75% | –
CC(C)Oc1ccc(C(=O)CSc2nncn2C(C)C)cc1 | 63% | –
O=C(CSc1nc(C2CCCCC2)nn1C(=O)C1CCCCC1)c1ccc2c(c1)OCCO2 | 43% | –
Cn1cnnc1SCC(=O)c1ccc2c(c1)OCCO2 | 17% | pIC50 (Cathepsin Z [2]): 4.93; Activity (PC-3 [3]): inactive; Activity (PC-3 [5]): inactive
CC(C)n1cnnc1SCC(=O)c1ccc(C#N)cc1 | 92% | –
CC(C)n1cnnc1SCC(=O)c1ccc(O)cc1 | 73% | –
CC(C)n1cnnc1SCC(=O)c1ccc(OCC(=O)O)cc1 | 85% | –
N#CCn1ccnc1SCC(=O)c1ccc2c(c1)OCCO2 | 12% | pIC50 (Cathepsin Z [2]): 5.15; Activity (PC-3 [3]): inactive; inhibition (Cathepsin S [6]): 30%; Activity (PC-3 [7]): 21%; inhibition [8]: 30%; inhibition [9]: 30%; pIC50 (Cathepsin S [10]): 3.62
O=C(CSc1nnc[nH]1)c1ccc2c(c1)OCCO2 | 23% | –
CC(C)n1cnnc1SCC(=O)c1ccc2c(c1)OCCO2 | 15% | pIC50 (Cathepsin Z [2]): 4.94; Activity (PC-3 [3]): inactive
CC(C)n1cnnc1SCC(N)c1ccc2c(c1)OCCO2 (configuration not stated) | 90% | –
COc1cccc(C(=O)CSc2nncn2C(C)C)c1 | 73% | –

Compound | Activity (Cathepsin Z [1]) | other results
NC(=O)c1ccc(-n2cnnc2SCC(=O)c2ccc3c(c2)OCCO3)cc1 | 35% | –
O=C(CSc1nc(C2CCCCC2)n[nH]1)c1ccc2c(c1)OCCO2 | 30% | –
CO/N=C(\CSc1nncn1C(C)C)c1ccc2c(c1)OCCO2 | 90% | –
O=C(CSc1nccs1)c1ccc2c(c1)OCCO2 | 22% | –
CC(C)n1cnnc1SCC(=O)c1ccc(N(C)C)cc1 | 41% | –
CCn1cnnc1SCC(=O)c1ccc2c(c1)OCCO2 | 24% | –
COc1ccccc1C(=O)CSc1nncn1C(C)C | 49% | –
CC(C)n1cnnc1SCC(=O)c1c[nH]c2ccccc12 | 27% | –
O=C(CSc1nc(-c2ccncc2)n[nH]1)c1ccc2c(c1)OCCO2 | 33% | –
Cc1[nH]c2ccccc2c1C(=O)CSc1nncn1C(C)C | 62% | –
O=C(CSc1nc(-c2ccccc2)n[nH]1)c1ccc2c(c1)OCCO2 | 37% | –
Cn1ccnc1SCC(=O)c1ccc2c(c1)OCCO2 | 15% | pIC50 (Cathepsin Z [2]): 5.02; Activity (PC-3 [3]): inactive; Activity (PC-3 [4]): inactive
O=C(CSc1cccs1)c1ccc2c(c1)OCCO2 | 39% | –
O=C(COc1nnc[nH]1)c1ccc2c(c1)OCCO2 | 71% | –
CC(C)n1cnnc1SCC(=O)c1ccc(Br)cc1 | 77% | –
CC(C)n1cnnc1SCC(=O)C(C)(C)C | 80% | –
CC(C)n1cnnc1SCC(=O)c1ccccc1 | 100% | –
CC(C)n1cnnc1SCC(=O)c1ccc(OCC#N)cc1 | 69% | –
O=C(CSc1nncn1-c1cccnc1)c1ccc2c(c1)OCCO2 | 22% | –
O=C(CSc1ccccc1)c1ccc2c(c1)OCCO2 | 48% | –
CN(C)c1ccc(-n2cnnc2SCC(=O)c2ccc3c(c2)OCCO3)cc1 | 55% | –
